XBP1 UPR activ: activators of adaptive XBP1 UPR arm, primary screen, cell-based, CHO-XBP1 luciferase reporter, luminescence, uHTS; activation, % at 20 µM; 0.33% of 330,000 active; IRE1-XBP1 UPR activation; percent of tunicamycin response, DMSO as zero; AID 463104, 2010;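 active means versus positive control, 20 µM dose yields 30% or more activation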;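 further: 100% = tunicamycin at 10 µg/mL and 0% = DMSO only wells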
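Material: CHO-XBP1 cells stably carrying IRE1-XBP1-driven luciferase reporter / Amount: 1000 cells per well / Compound: 20 µM, 1% DMSO / Times: 6 h treatment, 37 °C / Detection: luciferase luminescence / Measure: % activation of reporter signal versus tunicamycin and DMSO controls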
UPR CHOP act: activators of apoptotic CHOP UPR arm, primary screen, cell-based, CHO-CHOP luciferase reporter, luminescence, uHTS. UPR activation; percent of tunicamycin response over DMSO baseline. activation, % at 10 µM. 0.34% of 330,000 active;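 active means at 10 µM dose, activation of 40% or more, normalized to positive control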;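 further: 100% = tunicamycin at 10 µg/mL and 0% = DMSO alone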
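measured by = luciferase luminescence | assay system = CHO-CHOP cells, stable luciferase reporter of PERK-eIF2a-CHOP signalling | amount = 500 reporter cells seeded per well | timing = 6 h compound exposure at 37 °C after overnight seeding | controls = positive tunicamycin 10 µg/mL, negative DMSO alone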
Mdm2 MdmX PPI: inhibitors of human Mdm2-MdmX association, primary screen, cell-based, luminescence, split luciferase, SaOS-2, uHTS; Protein Mdm4 (Homo sapiens) + E3 ubiquitin-protein ligase Mdm2 (Homo sapiens), …; SaOS-2 split-luciferase Mdm2/MdmX complementation; inhibition, % at 8 µM; 3% of 330,000 active;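 active means inhibition of at least 50% at 8 µM in the primary screen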
Target sequence (O15151 whole entry, looked up): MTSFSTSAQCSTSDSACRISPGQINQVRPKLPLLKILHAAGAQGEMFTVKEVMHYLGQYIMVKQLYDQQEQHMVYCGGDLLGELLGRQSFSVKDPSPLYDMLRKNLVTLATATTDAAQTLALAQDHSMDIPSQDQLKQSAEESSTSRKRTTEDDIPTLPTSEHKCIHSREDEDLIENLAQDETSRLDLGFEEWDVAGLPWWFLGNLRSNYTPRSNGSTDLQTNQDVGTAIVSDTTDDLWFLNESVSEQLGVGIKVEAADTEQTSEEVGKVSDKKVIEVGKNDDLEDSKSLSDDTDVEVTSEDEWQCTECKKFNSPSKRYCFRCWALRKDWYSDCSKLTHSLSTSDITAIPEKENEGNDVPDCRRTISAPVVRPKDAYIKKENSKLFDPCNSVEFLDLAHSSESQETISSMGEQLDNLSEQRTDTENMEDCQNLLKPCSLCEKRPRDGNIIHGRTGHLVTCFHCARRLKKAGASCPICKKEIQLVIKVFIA
Target sequence (Q00987 whole entry, looked up): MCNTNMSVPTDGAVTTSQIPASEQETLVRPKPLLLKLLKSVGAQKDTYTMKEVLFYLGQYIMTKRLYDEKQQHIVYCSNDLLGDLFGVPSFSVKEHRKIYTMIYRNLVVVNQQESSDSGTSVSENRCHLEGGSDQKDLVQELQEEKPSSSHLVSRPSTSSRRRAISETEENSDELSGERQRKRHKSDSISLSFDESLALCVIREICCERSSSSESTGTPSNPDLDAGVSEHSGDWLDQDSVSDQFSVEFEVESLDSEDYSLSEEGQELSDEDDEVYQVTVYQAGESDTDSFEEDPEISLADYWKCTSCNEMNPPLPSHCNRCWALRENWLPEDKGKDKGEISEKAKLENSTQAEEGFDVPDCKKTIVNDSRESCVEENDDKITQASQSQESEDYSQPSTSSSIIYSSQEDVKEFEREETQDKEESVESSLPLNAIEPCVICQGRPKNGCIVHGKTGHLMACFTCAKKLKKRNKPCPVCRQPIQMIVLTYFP
SKKanGAS inh: S. pyogenes SKKanGAS growth inhibitors in kanamycin, primary screen, streptokinase expression inhibitor project, SKKanGAS strain, BacTiter-Glo luminescence; 6 h; inhibition, % at 7.5 µM; 1.3% of 300,000 active; AID 1662, 2009;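 active means mean replicate score, as percent of positive control median, at least 50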;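 further: strain carries kanamycin resistance gene driven by streptokinase promoter and grows in 40 µg/ml kanamycin; loss of luminescence reflects streptokinase promoter inhibition or plain growth inhibition; 0% = median of DMSO wells and 100% = positive control at its reference dose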
CSC inhib: cancer stem cell viability inhibitors, primary screen, luminescence; cancer stem cell-like cells viability; inhibition, % at 7.5 µM; 1.1% of 300,000 active; AID 2717, 2010; in the data active means inhibition above about 75%; tested in HMLE shEcad cells
Beta cell apopt: inhibitors of cytokine-induced beta cell apoptosis, primary screen, luminescence; INS-1E cytokine-induced death, ATP luminescence, 48 h; percent of positive-control rescue, neutral wells zero; protection from apoptosis, % (no concentration beside the values); 0.8% of 300,000 active; AID 435005, 2010;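 active means Every replicate reaches about 75%, or at least half do and their mean reaches it too, limit read from the data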;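 further: 0% = cytokine-treated negative control wells and 100% = positive control rescue; higher means more ATP so stronger rescue from cytokine killing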
UPR XBP1 confirm: IRE1-XBP1 UPR arm activators, confirmation, cell-based, CHO-XBP1 luciferase reporter, luminescence, single concentration | shares compounds with XBP1 UPR activ | activation, % at 20 µM | 63% of 1,000 active | AID 485299, 2010;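 active means reporter signal at least 30% of the positive control's activation in two or more of four replicate wells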;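 further: plate controls were DMSO negative control for no effect and tunicamycin 10 µg/mL positive control for full effect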
Mdm2-MdmX conf: Mdm2-MdmX complex disruptors, retested hits, confirmation, luminescence, single concentration. 55% of 10,000 active. AID 489028, 2010. inhibition, % at 8 µM. Mdm2-MdmX binding, luminescent assay. shares compounds with Mdm2 MdmX PPI; in the data active means inhibition above about 40%
FLuc counter: full-length luciferase signal inhibition, confirmation, counter-screen for Mdm2/MdmX interaction inhibitor project, cell-based, single concentration, SaOS-2; inhibition, % at 8 µM; SaOS-2 full-length luciferase counterscreen, luminescence; 77% of 6,200 active; AID 504607, 2011; shares compounds with Mdm2 MdmX PPI;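 active means mean inhibition at 8 µM reaching about 37%, which flags the compound as non-specific, limit read from the data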;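 further: p53-null SaOS-2 cells with luciferase driven by a doxycycline-inducible promoter; compound on cells about two nights before reading with doxycycline added after day one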
An asterisk follows results filed as active. A selection: hits, their analogues and other compounds. The true share with any hit is near 4.8%.

What do the screens show for `N#CCC(=O)N/N=C/c1cn(Cc2cccc3ccccc23)c2ccccc12`?
XBP1 UPR activ: 130.3*; UPR CHOP act: 8.3; Mdm2 MdmX PPI: 65.8*; SKKanGAS inh: 32.9; CSC inhib: 57.5; Beta cell apopt: 31.0; UPR XBP1 confirm: 102.7*; Mdm2-MdmX conf: 63.5*; FLuc counter: 54.6*

How did O=C(Nc1cccc(-c2cnc3ccccc3n2)c1)c1cccc(NC(=O)c2ccco2)c1 do in these assays?
XBP1 UPR activ: 35.7*; UPR CHOP act: 21.8; Mdm2 MdmX PPI: 68.0*; SKKanGAS inh: 45.2; Beta cell apopt: 13.1; UPR XBP1 confirm: 28.1; Mdm2-MdmX conf: 64.8*; FLuc counter: 88.3*

What do the screens show for `CCc1ccc(-c2cc(C(F)(F)F)n3nc(C(=O)Nc4cnn(Cc5ccc(C)cc5)c4)cc3n2)s1`?
XBP1 UPR activ: 74.8*; UPR CHOP act: 26.8; Mdm2 MdmX PPI: 51.1*; SKKanGAS inh: -1.7; CSC inhib: 47.8; Beta cell apopt: 76.4*; UPR XBP1 confirm: 288.5*; Mdm2-MdmX conf: 12.8

What do the screens show for `COc1cnc(-c2ccccn2)nc1Oc1ccc(Cl)c2ccccc12`?
XBP1 UPR activ: 30.8*; UPR CHOP act: 28.0; Mdm2 MdmX PPI: 52.4*; SKKanGAS inh: 92.8*; CSC inhib: 55.4; Beta cell apopt: 97.4*; UPR XBP1 confirm: 24.2; Mdm2-MdmX conf: 39.5

Results for CN(C)CCOc1ccc(-c2c(-c3ccccc3)sc3ccccc23)cc1 ?
XBP1 UPR activ: 60.5*; UPR CHOP act: 4.5; Mdm2 MdmX PPI: 100.5*; CSC inhib: 142.1*; Beta cell apopt: 83.3*; UPR XBP1 confirm: 55.5*; Mdm2-MdmX conf: 30.1

Results for Cc1ccccc1/C=C1\Sc2ccc(C(=O)N3CCN(c4ccccn4)CC3)cc2N(C)C1=O ?
XBP1 UPR activ: 4.8; UPR CHOP act: -0.3; Mdm2 MdmX PPI: 29.4; SKKanGAS inh: inconclusive; CSC inhib: 26.1; Beta cell apopt: 7.3

Results for Cc1ccc2oc(C(Cl)(Cl)Cl)cc(=O)c2c1 ?
XBP1 UPR activ: 111.9*; UPR CHOP act: 6.7; Mdm2 MdmX PPI: 74.2*; SKKanGAS inh: 1.2; CSC inhib: 33.3; Beta cell apopt: 11.7; UPR XBP1 confirm: 120.8*; Mdm2-MdmX conf: 53.1*; FLuc counter: 60.3*

How did CCN(C(=O)COC(=O)CCc1c[nH]c2ccccc12)c1c(N)n(Cc2ccccc2)c(=O)[nH]c1=O do in these assays?
XBP1 UPR activ: -1.1; UPR CHOP act: 2.1; Mdm2 MdmX PPI: -3.4; SKKanGAS inh: 47.8; Beta cell apopt: -0.2

Results for COc1ccc(C(CCNCc2ccc(N(C)C)cc2)C(C)C)cc1 (stereo not drawn) ?
XBP1 UPR activ: 0.1; UPR CHOP act: 0.4; Mdm2 MdmX PPI: 49.2; SKKanGAS inh: 4.8; CSC inhib: 18.6; Beta cell apopt: 36.7

What do the screens show for `CC(=O)c1c(C)[nH]c(C(=O)N2CCc3ccccc32)c1C`?
XBP1 UPR activ: -0.5; UPR CHOP act: -0.8; Mdm2 MdmX PPI: 37.2; SKKanGAS inh: 3.8; Beta cell apopt: -6.2

What do the screens show for `O=C(c1cc2cc(F)ccc2[nH]1)N1CCCC(Nc2ccc(F)cc2)C1` (stereo not drawn)?
XBP1 UPR activ: -3.1; UPR CHOP act: -0.1; Mdm2 MdmX PPI: 10.2; SKKanGAS inh: 12.6; CSC inhib: 7.1; Beta cell apopt: -2.5

Results for COC(=O)c1c(NC(=S)NN2CCN(C)CC2)sc2c1CCC(C)C2 (stereo not drawn) ?
XBP1 UPR activ: 34.3*; UPR CHOP act: 9.9; Mdm2 MdmX PPI: 91.1*; SKKanGAS inh: 31.0; CSC inhib: 103.6*; Beta cell apopt: 3.0; UPR XBP1 confirm: 20.3; Mdm2-MdmX conf: 35.6

What do the screens show for `O=C1C2CCCCC2C(=O)N1c1ccc(S(=O)(=O)Nc2ncccn2)cc1` (stereo not drawn)?
XBP1 UPR activ: -3.3; UPR CHOP act: 0.7; Mdm2 MdmX PPI: 25.4; SKKanGAS inh: 1.4; CSC inhib: 5.6; Beta cell apopt: -2.3

What do the screens show for `CCOC(=O)c1cc(C)sc1NC(=O)CSC1=NCCS1`?
XBP1 UPR activ: -2.6; UPR CHOP act: 1.0; Mdm2 MdmX PPI: 21.8; SKKanGAS inh: -9.7; CSC inhib: 20.3; Beta cell apopt: -4.7

What do the screens show for `CN(C)/C=C/c1onc(-c2c(Cl)cccc2Cl)c1C#N`?
XBP1 UPR activ: 1.0; UPR CHOP act: -0.2; Mdm2 MdmX PPI: 18.6; SKKanGAS inh: 7.5; CSC inhib: 7.4; Beta cell apopt: 7.7

What do the screens show for `CCCCCN1CSC(=S)N(Cc2ccccc2)C1`?
XBP1 UPR activ: 0.1; UPR CHOP act: 27.4; Mdm2 MdmX PPI: 14.3; SKKanGAS inh: -0.5

Results for O=C(c1ccc2c(c1)[nH]c(=S)n1c3ccccc3nc21)N1CCN(c2cccc(Cl)c2)CC1 ?
XBP1 UPR activ: 33.3*; UPR CHOP act: 0.8; Mdm2 MdmX PPI: 85.1*; SKKanGAS inh: 31.6; CSC inhib: 20.5; Beta cell apopt: 82.4*; UPR XBP1 confirm: 54.5*; Mdm2-MdmX conf: 5.2

Results for COc1cc(/C=N/NC(=O)c2sc3nc(C)cc(C)c3c2N)ccc1O ?
XBP1 UPR activ: 46.5*; UPR CHOP act: 1.0; Mdm2 MdmX PPI: 72.7*; SKKanGAS inh: 3.7; CSC inhib: 15.3; Beta cell apopt: 24.6; UPR XBP1 confirm: 16.4; Mdm2-MdmX conf: 51.7*; FLuc counter: 64.1*

What do the screens show for `Cc1ccccc1NC(=O)Cc1nc(COC(=O)c2ccc(NC(N)=O)cc2)cs1`?
XBP1 UPR activ: -1.9; UPR CHOP act: -1.5; Mdm2 MdmX PPI: -5.3; CSC inhib: 10.4; Beta cell apopt: -13.8
